Published values gathered from unrelated publications.
Lines come from different studies, so protocols differ.
Target: NUAK family SNF1-like kinase 2 (NUAK2, Homo sapiens, UniProt Q9H093)
Sequence (Q9H093 1-628, as in one of the studies): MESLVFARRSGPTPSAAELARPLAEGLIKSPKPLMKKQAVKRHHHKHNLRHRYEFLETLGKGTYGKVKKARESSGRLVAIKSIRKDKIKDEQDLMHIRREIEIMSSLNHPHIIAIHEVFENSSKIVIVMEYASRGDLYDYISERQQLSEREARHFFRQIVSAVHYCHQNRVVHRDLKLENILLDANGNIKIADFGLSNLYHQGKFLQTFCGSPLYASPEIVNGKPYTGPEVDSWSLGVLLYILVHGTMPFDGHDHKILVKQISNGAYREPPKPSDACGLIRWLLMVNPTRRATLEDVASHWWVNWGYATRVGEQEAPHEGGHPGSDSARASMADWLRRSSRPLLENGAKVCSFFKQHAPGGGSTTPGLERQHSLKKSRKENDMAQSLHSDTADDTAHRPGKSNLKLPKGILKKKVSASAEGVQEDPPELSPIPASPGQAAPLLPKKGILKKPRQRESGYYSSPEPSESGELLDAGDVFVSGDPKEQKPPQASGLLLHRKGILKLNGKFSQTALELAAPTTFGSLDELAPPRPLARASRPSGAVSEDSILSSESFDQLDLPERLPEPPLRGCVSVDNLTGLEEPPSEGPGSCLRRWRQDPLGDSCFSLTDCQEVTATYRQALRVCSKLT

Structure (SMILES)	assay	conditions	remaining binding [%]
COc1cc(-c2cn(C3CCc4ccccc4N(CC(F)(F)F)C3=O)nn2)ccc1-n1ccc(C)n1 (stereo not shown)	cell-free assay, competition with immobilised ligand	1 µM	88
CNC(=O)[C@@H]1CC[C@@H](n2c(-c3ccc4cnccc4c3)nc3ccc(C(=O)NCc4cccc(C(N)=O)c4)cc32)C1	binding, competition with immobilised ligand	1 µM	100
CNCc1ccccc1-c1csc([C@H](C)Nc2nc(C)nc3cc(OC)c(OC)cc23)c1	cell-free assay, competition with immobilised ligand	1 µM	100
C[C@@H]1CN(c2ccc3ncc(-c4ccc5[nH]nc(C6CC6)c5c4)n3n2)C[C@H](C)O1	binding, competition with immobilised ligand	0.5 µM	58
O=C(c1ccc(Nc2ncc(Cl)c(-c3cc4ccccc4s3)n2)cc1)N1CCC(N2CCCC2)CC1	binding, competition with immobilised ligand	1 µM	0.8
O=C(N1CCS(=O)(=O)CC1)N1C[C@H](c2ccc(OC(F)(F)F)cc2)C[C@H](c2nc(C3CC3)no2)C1	cell-free assay, competition with immobilised ligand	1 µM	100
N#Cc1ccccc1CSc1nnc2c(n1)[nH]c1ccccc12	binding, competition with immobilised ligand	10 µM	93
CN(C)c1nccc(-c2cnc3ncccn23)n1	binding	1 µM	83
COc1ncc2cc3ccccc3nc2c1C#N	cell-free assay, competition with immobilised ligand	5 µM	100
CC1CCCN1c1nccc(-c2cnn3ncccc23)n1 (stereo not shown)	binding	1 µM	85
COc1cnc(Nc2cccc(S(N)(=O)=O)c2)nc1N1CCN(c2ccccc2)C(=O)C1	binding, competition with immobilised ligand	1 µM	54
CNC(=O)Nc1ccc2c(c1)CC[C@@]21OC(=O)N(CC(=O)N(Cc2ccc(F)cc2)[C@@H](C)C(F)(F)F)C1=O	cell-free assay, competition with immobilised ligand	1 µM	74
O=C(NCCCN1CCOCC1)c1ccc(Nc2nccc(-c3cc4ccccc4s3)n2)cc1	binding, competition with immobilised ligand	1 µM	26
O=C(Nc1c[nH]nc1C(=O)NC1CCNCC1)c1cc(F)cc(F)c1	binding, competition with immobilised ligand	1 µM	100
C[C@H]1CCN(c2nccc(-c3cnn4ncccc34)n2)C1	binding	1 µM	79
Nc1c(C(=O)NCc2ccc(C(=O)NCCCC3CCCCC3)cc2)cnn1-c1ccccc1	cell-free assay, competition with immobilised ligand	0.1 µM	100
N[C@@H]1CCN(c2nccc(-c3cnn4ncccc34)n2)C1	binding	1 µM	100
O=C(NCCCN1CCOCC1)c1ccc(Nc2ncc(Cl)c(-c3ccc(Cl)s3)n2)cc1	binding, competition with immobilised ligand	1 µM	0.85
F[C@@H]1CCN(c2nccc(-c3cnn4ncccc34)n2)C1	binding	1 µM	88
CCCCN(CCCC)C(=O)CN1C[C@@H](c2cc(OC)c3c(c2)OCO3)[C@H](C(=O)O)[C@H]1CC(C)(C)CCC	cell-free assay, competition with immobilised ligand	1 µM	100
CN(CCCC(F)(F)F)c1nccc(-c2cnn3ncccc23)n1	binding	1 µM	92
c1cncc(-c2cccc(Nc3nccc(NC4CCCCC4)n3)c2)c1	binding, competition with immobilised ligand	10 µM	17
